Only some compounds are listed: those with a hit (about 1.2% of all), similar ones and a draw of the others.
Diaphorase act: activates diaphorase or chemically reduces, flagging diaphorase assay artifacts; Diaphorase/resazurin coupled assay, resorufin fluorescence, 16 min; hits give high values; 1 = vehicle wells, 0 = NADH-free wells; 190,000 compounds, 0.005% hits; AID 1229; activation factor at 20 µM;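 active = diaphorase activity raised at least twofold by the compound at 20 µM; inactive = activation factor below 2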
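Test system: Clostridium kluyveri diaphorase, purified enzyme; input: enzyme 0.07 U/mL final; buffer or medium: 50 mM HEPES pH 7.4 with 4.542 mM MgCl2, 0.005% Tween 20; also added: 0.114 mM NADH and 0.1 mM resazurin, final amounts; schedule: 16 min enzyme reaction, ambient temperature; technique: fluorescence of resorufin, 544 nm excitation, 590 nm emission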
Diaph inh CS: counter-screen for diaphorase-based assays: diaphorase inhibitors and chemical oxidizers | diaphorase resazurin-to-resorufin fluorescence, NADH, 16 min; bacterial (C. kluyveri) enzyme, not human | inhibition, % at 20 µM | 190,000 compounds, 0.69% hits;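 active = primary screen inhibition at 20 µM above a set limit, cut at about 50% in these data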;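 note: plate controls were DMSO with full reaction for no effect and wells lacking NADH for full effect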
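Detection: fluorescence of resorufin formed from resazurin, Ex 544/Em 590 nm; test system: Clostridium kluyveri diaphorase enzyme; amount: 0.14 U/mL diaphorase, enzyme working solution; times: 16-min room-temperature incubation before reading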
G6PDH CS: counter-screen for G6PDH assay hits: L. mesenteroides G6PDH inhibition. Purified L. mesenteroides G6PDH, diaphorase/resazurin coupled fluorescence, 45 min. inhibition, % at 5 µM. 200,000 compounds, 0.12% hits. AID 1020; in the data active = inhibition above about 50%
HKDC1 inh: inhibitors of human hexokinase HKDC1. AID 493160. 340,000 compounds, 0.16% hits. recombinant HKDC1, G6PDH/diaphorase resazurin coupled fluorescence. Q2TB90. inhibition, % at 20 µM;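 active = inhibition above about 35% when tested at 20 µM, limit read from the data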;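 note: plate controls were DMSO wells with enzyme for no effect and DMSO wells lacking enzyme for full effect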
Target sequence (Q2TB90 whole entry, looked up): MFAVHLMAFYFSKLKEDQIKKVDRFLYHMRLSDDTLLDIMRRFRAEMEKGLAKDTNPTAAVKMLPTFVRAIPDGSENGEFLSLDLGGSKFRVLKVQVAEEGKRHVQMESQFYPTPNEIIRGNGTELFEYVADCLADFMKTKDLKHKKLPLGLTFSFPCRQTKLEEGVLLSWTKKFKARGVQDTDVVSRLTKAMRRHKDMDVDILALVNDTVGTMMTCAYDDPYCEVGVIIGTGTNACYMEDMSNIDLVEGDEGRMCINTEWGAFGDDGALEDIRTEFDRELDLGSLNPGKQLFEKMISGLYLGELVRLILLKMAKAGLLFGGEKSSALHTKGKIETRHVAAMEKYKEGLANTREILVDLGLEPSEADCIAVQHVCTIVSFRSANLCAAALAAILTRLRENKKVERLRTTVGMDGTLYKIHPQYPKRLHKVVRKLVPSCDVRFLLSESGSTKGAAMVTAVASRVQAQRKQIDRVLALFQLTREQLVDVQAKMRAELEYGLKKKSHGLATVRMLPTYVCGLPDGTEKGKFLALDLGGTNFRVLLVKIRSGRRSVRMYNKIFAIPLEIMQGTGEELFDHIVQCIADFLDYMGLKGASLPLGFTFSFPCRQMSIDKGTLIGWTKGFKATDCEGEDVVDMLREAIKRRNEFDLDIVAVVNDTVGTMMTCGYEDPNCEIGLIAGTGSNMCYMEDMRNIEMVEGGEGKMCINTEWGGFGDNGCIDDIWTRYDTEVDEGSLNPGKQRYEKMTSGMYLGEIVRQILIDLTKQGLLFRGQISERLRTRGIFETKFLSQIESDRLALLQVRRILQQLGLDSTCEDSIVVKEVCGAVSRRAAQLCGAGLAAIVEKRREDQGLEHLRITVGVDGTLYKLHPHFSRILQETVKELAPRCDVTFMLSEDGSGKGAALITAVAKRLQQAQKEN
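Assay system: in-house recombinant HK5 (HKDC1) enzyme. Input: HKDC1 at 5 µg/mL. Medium: Tris pH 8.0 buffer with MgCl2, Tween-20, BSA, BME. Dosing: single 20 µM dose. Schedule: 90 min reaction incubation at room temperature, dark. Signal: resazurin-to-resorufin fluorescence via G6PDH and diaphorase coupling, 525/613 nm. Controls: DMSO-enzyme wells negative, buffer-substituted wells positive.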
PfG6PD inh: PfG6PD (Plasmodium falciparum) enzyme inhibition. 350,000 compounds, 0.78% hits. inhibition, % at 20 µM. PfGluPho enzyme, NADPH resazurin-diaphorase fluorescence;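 active = inhibition reaching at least a set limit at 20 µM in the primary screen, cut at about 59% in these data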;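 note: 0% = DMSO wells with substrate and 100% = DMSO wells lacking glucose-6-phosphate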
PfGluPho conf: confirmation of Plasmodium falciparum G6PD inhibitors | shares compounds with PfG6PD inh | recombinant PfGluPho, NADPH-diaphorase-resazurin fluorescence | inhibition, % at 20 µM | 2,400 compounds, 34% hits | AID 504753;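 active = inhibition of at least 50% at 20 µM in any single replicate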;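 note: 0% = DMSO with substrate and 100% = DMSO lacking glucose-6-phosphate substrate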
Diaph ctr 10uM: diaphorase inhibition or oxidation at 10 uM NADPH | shares compounds with PfG6PD inh | diaphorase-coupled resazurin reduction, fluorescence, NADPH 10 uM | inhibition, % at 20 µM | 820 compounds, 39% hits | AID 504862;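 active = average inhibition reaching 50% or more with the compound at 20 µM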;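 note: resorufin red fluorescence formed as diaphorase reduces resazurin using NADPH; 0% = DMSO with enzyme and 100% = DMSO without enzyme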
Diaphorase 30uM: counter-screen for P. falciparum G6PD inhibitors: diaphorase inhibitors, oxidizers | shares compounds with PfG6PD inh | Diaphorase/resazurin coupled assay, resorufin fluorescence, 30 uM NADPH | AID 504863 | inhibition, % at 20 µM | 820 compounds, 29% hits;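 active = inhibition averaging 50% or more, tested at 20 µM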;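 note: 0% = DMSO with enzyme and 100% = DMSO wells lacking diaphorase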
Starred values were filed as active, the others as inactive; · = no result given.

SMILES | Diaphorase act | Diaph inh CS | G6PDH CS | HKDC1 inh | PfG6PD inh | PfGluPho conf | others
CC(=NNC(=S)N1CCC1)c1ccccn1 | · | · | · | -39 | 50 | ·
Cc1[nH]c(=S)c(C#N)c(-c2ccccc2)c1C(=O)Nc1ccccc1 | · | · | · | -1 | 27 | ·
Cc1ccc(-c2nnc3ccc(SCC(=O)N4CCc5ccccc54)nn23)cc1 | 0.8 | 17 | -50 | 3 | -9 | ·
OCCCNc1c2c(nc3cc(-c4ccc(Cl)cc4)nn13)CCC2 | 0.7 | 33 | 6 | -3 | 70* | 45
CCOc1ccc(CNc2ccc(N3CCCC3)cc2)cc1 | 0.3 | 75* | -20 | 19 | 95* | 81* | Diaph ctr 10uM=27;Diaphorase 30uM=14
NC(=O)c1ccc(N=Cc2c(O)ccc3ccccc23)cc1 | · | · | · | 34 | 23 | ·
CCN(CC)C(=O)c1c(C)[nH]c(=S)c(C#N)c1-c1ccco1 | 0.9 | 14 | 8 | -2 | 61* | 51* | Diaph ctr 10uM=3;Diaphorase 30uM=-4
CC1CC(C)CN(S(=O)(=O)c2ccc3c(c2)CCN3C(=O)C2CC2)C1 (stereo unspecified) | · | · | · | -3 | -5 | ·
CN(Cc1ccc(Cl)s1)C(=O)CNC(=O)CNC(=O)c1ccc(Cl)cc1Cl | · | · | · | 5 | -14 | ·
COC(=O)c1c(-c2ccc(C)cc2)csc1NC(=O)C1CC=CCC1C(=O)O (stereo unspecified) | 0.9 | 10 | -12 | -9 | -21 | ·
O=[N+]([O-])c1ccc(C=Nc2cccc3ccccc23)s1 | 0.7 | 28 | 12 | 21 | 71* | 18
COc1ccc(OC)c(N=c2ssnc2Cl)c1 | 0.7 | 32 | 9 | 3 | 82* | 30
CCc1c(C)sc(NC(=O)c2ccoc2C)c1C(N)=O | · | · | · | -17 | 94* | 44
COc1ccc(Sc2ccccc2CN(C)C)cc1OC | 0.9 | 10 | 10 | 0 | 8 | ·
CCn1c(=O)c(C(=O)CN2CCN(S(=O)(=O)c3cc(C)ccc3C)CC2)c(N)n(Cc2ccccc2)c1=O | 0.7 | 28 | 8 | 3 | -1 | ·
Oc1ccc(-c2csc(Nc3ncccn3)n2)c(O)c1 | 0.9 | 14 | 0 | -11 | 25 | ·
O=C(c1cccc(S(=O)(=O)N2CCc3ccccc3C2)c1)N1CCN(c2ccc(O)cc2)CC1 | 0.8 | 20 | -8 | 11 | 66* | 26
O=[N+]([O-])c1ccccc1C1Nc2cccc3cccc(c23)N1 | 0.4 | 57* | -18 | 30 | 67* | 8
COCc1ccc(C(=O)Nc2cccc(S(=O)(=O)N(C)c3ccccc3)c2)cc1 | · | · | · | 1 | 18 | ·
CC(=O)Nc1cccc(NC(=O)c2ccc3[nH]c(C)c(C)c3c2)c1 | · | · | · | -3 | 78* | 32
Cc1ccc(C(=O)c2coc3ccc(O)c(Cl)c23)cc1 | 0.8 | 22 | 2 | 5 | 63* | 27
CC(C)[C@H](NC(=O)c1cccc(S(=O)(=O)N2CCOCC2)c1)C(=O)OCC(=O)Nc1cccc(Br)c1 | · | · | · | 1 | 14 | ·
Cc1nc(N2CCN(c3ccccc3)CC2)[nH]c(=O)c1C | · | · | · | -5 | 12 | ·
CC(C)(NC(=O)c1ccccc1)c1nc2ccccc2s1 | · | · | · | -2 | 60* | 38
Cc1cccc(CNC(=O)c2ccc3c(c2)N(C)CCS3)c1 | · | · | · | -6 | 71* | -20
SMILES | Diaphorase act | Diaph inh CS | G6PDH CS | HKDC1 inh | PfG6PD inh | PfGluPho conf | others
N#Cc1cn(CCCOc2ccccc2)c2ccccc12 | 0.9 | 11 | 4 | 6 | 61* | 20
CCn1c(C)nc2cc(C(=O)N/N=C/c3ccccc3)ccc21 | 1.1 | -8 | -1 | -10 | 0 | ·
OCCN1CCN(C(=S)c2ccc(Cl)c(Cl)c2)CC1 | 0.9 | 12 | 12 | -3 | 64* | 53* | Diaph ctr 10uM=-13;Diaphorase 30uM=-1
CCOC(=O)C1(Cc2ccccc2Cl)CCN(Cc2csc(C(C)=O)c2)CC1 | 0.8 | 20 | 13 | -9 | 63* | 25
O=C(c1ccccc1)N1CCN(C2c3cccc4cccc(c34)C2NS(=O)(=O)c2ccccc2)CC1 (stereo unspecified) | 0.7 | 34 | 7 | -34 | -29 | ·
NNC(=O)COc1ccc(C(F)(F)F)cc1 | 1 | 2 | 4 | -7 | -1 | ·
C#CCN1C=CC(=O)[C@@H](OC(=O)NCCC)[C@H]1c1ccccc1Br | · | · | · | -7 | 3 | ·
Cc1ccc(/C=[N+](\[O-])c2ccc(N(C)C)cc2)c2nsnc12 | 0.6 | 41 | -1 | 2 | 64* | 1
O=S(=O)(c1ccccc1)N1CCN=C1SCc1ccccc1Cl | 0.7 | 25 | 16 | 3 | 78* | 21
O=C(O)c1ccccc1C(=O)Nc1n[nH]c(=S)s1 | 0.9 | 10 | 2 | -13 | 72* | 34
O=C(COc1cccc2ccccc12)Nc1ccc(Cl)cc1C(=O)O | · | · | · | 20 | 75* | 64* | Diaph ctr 10uM=60*;Diaphorase 30uM=48
O=[N+]([O-])c1ccc(O)c2ncccc12 | 0.7 | 30 | 66* | 15 | 63* | 44
COC(=O)/C(=N/Nc1ccccc1)N1CCCc2ccccc21 | 0.9 | 13 | -11 | -4 | 48 | 11
Cn1cccc1/C=N/n1c(-c2ccc(Cl)cc2)n[nH]c1=S | 0.7 | 28 | -14 | 1 | 32 | ·
CCC1(C)CC(C(N)=S)CCO1 (stereo unspecified) | · | · | · | -36 | 81* | 64* | Diaph ctr 10uM=-13;Diaphorase 30uM=-15
O=C(Nc1cccc(S(=O)(=O)Nc2ccccc2F)c1)c1ccco1 | · | · | · | -6 | 7 | ·
COC(=O)c1c(NC(=O)CCC(=O)O)sc(Cc2ccccc2)c1C | · | · | · | -1 | -34 | ·
CC1(C)Cc2c(c(-c3ccco3)nc3sc4c(NCCCO)ncnc4c23)CO1 | · | · | · | 14 | 60* | 9
CCN(CC)c1ccc(C=Nc2ccccc2C)c(O)c1 | 0.7 | 27 | 6 | 2 | 59* | 28
C/C(CC(=O)Nc1ccc(C)c(Cl)c1)=N\NC(=O)c1ccccn1 | · | · | · | -7 | 3 | ·
COc1ccc(C2=CC3=C(Br)C(=O)C(C)(OC(=O)c4ccc(Cl)nc4)C(=O)C3=CO2)cc1 (stereo unspecified) | · | · | · | 28 | 0 | ·
CN(C(=O)CS(=O)(=O)c1cccc(Cl)c1)c1ccccc1 | 0.9 | 7 | 10 | -3 | -14 | ·
COc1ccc(/C=C/c2nc3ccccc3n2Cc2ccccc2OC)cc1 | 0.9 | 14 | 4 | -5 | 76* | 22
COc1cccc(N2[C@@H](CC(=O)O)c3ccccc3S2(=O)=O)c1 | · | · | · | -1 | -4 | ·

Screening results deposited in PubChem BioAssay by Sanford-Burnham Center for Chemical Genomics.
